Experimental data: ChEMBL document CHEMBL1125366, “Low molecular weight, non-peptide fibrinogen receptor antagonists” (J Med Chem, 1992)
Square brackets hold non-standard residues; d marks the D form. Peptide text beside a SMILES is read from it. * marks the point of attachment. 3Abz = Nc1cccc(C(=O)O)c1; Boc = CC(C)(C)OC(=O)*

Legend:
[1] = Inhibition of platelet aggregation in human-platelet rich plasma(h-PRP) induced by thrombin; format: functional
Method in brief: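 Citrated human PRP with serial inhibitor dilutions; aggregation triggered by thrombin at 0.2 unit/mL (final) and followed as rate of light transmission change in an aggregometer; plasma from at least four donors.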

[2] = target: T1, Integrin alpha-IIb/beta-3 (Homo sapiens) (UniProt P05106+P08514); test: (§1) Inhibition of fibrinogen binding to immobilized fibrinogen receptor; format: protein-complex assay; set-up: reference not given here
[3] = Inhibition of platelet aggregation in human-platelet rich plasma(h-PRP) induced by adenosine 5'-diphosphate-(ADP); format: functional
Method in brief: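 Citrated human PRP with serial inhibitor dilutions; aggregation triggered by 10 μM ADP (final) and followed as rate of light transmission change in an aggregometer; plasma from at least four donors.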

[4] = Inhibition of platelet aggregation in human-platelet rich plasma(h-PRP) induced by collagen; format: functional
Method in brief: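 Citrated human PRP with serial inhibitor dilutions; aggregation triggered by collagen at 2.5 μg/mL (final) and followed as rate of light transmission change in an aggregometer; plasma from at least four donors.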

[5] = target: Integrin alpha-V/beta-3 (Homo sapiens) (UniProt P05106+P06756); test: Inhibition of fibrinogen binding to immobilized vitronectin receptor; format: protein-complex assay; set-up: reference not given here
[6] = target: T1, Integrin alpha-IIb/beta-3 (Homo sapiens); test: as §1; format: protein-complex assay

IC50 [1] [nM]	Ratio [2]	IC50 [3] [nM]	IC50 [4] [nM]	Ratio [5]	Ratio [6]	SMILES
500	0.0005	200	400	8000		N=C(N)c1ccc(C(=O)Nc2cccc(C(=O)NCCC(=O)O)c2)cc1
70	0.0003	60	60	4500		N=C(N)c1ccc(C(=O)NCCC(=O)N[C@@H](CC(=O)O)C(=O)N[C@@H](Cc2ccccc2)C(=O)O)cc1
50	0.002	60	110			N=C(N)c1ccc(C(=O)N2CCC[C@H]2C(=O)N2CCC(OCC(=O)O)CC2)cc1
4400	0.06	4900	7000	250		CC(C)[C@H](NC(=O)[C@H](CC(=O)O)NC(=O)c1cccc(NC(=O)[C@H](CCCN=C(N)N)NC(=O)OC(C)(C)C)c1)C(=O)O (Boc-R[3Abz]DV-OH)
9300	0.34	7400	11000	1700		C[C@@H](Cc1ccc(OCC(=O)O)cc1)NS(=O)(=O)c1ccc(C(=N)N)cc1
60	0.0001	70	70	37000		CN(CC(=O)c1ccc(OCC(=O)O)c(OCC(=O)O)c1)C(=O)c1ccc(C(=N)N)cc1
900	0.007	1100	900			N=C(N)c1ccc(C(=O)NCCC(=O)NCCC(=O)O)cc1
			11000			COC(=O)COc1ccc(C[C@H](C)NS(=O)(=O)c2ccc(C(=N)N)cc2)cc1
30	0.0002	30	20	17500		N=C(N)c1ccc(C(=O)N[C@@H](Cc2ccc(O)cc2)C(=O)N2CCC(OCC(=O)O)CC2)cc1 [LAMIFIBAN]
90	0.004	90	130	8400		N=C(N)c1ccc(C(=O)NCC(=O)c2ccc(OCC(=O)O)cc2)cc1
21000	0.3	19000	38000	3.5		N=C(N)NCCC[C@H](N)C(=O)NCC(=O)N[C@@H](CC(=O)O)C(=O)N[C@@H](Cc1ccccc1)C(=O)O (H-RGDF-OH)
380	0.02	350	340	> 30000		N=C(N)c1ccc(C(=O)N[C@@H](CC(=O)O)C(=O)N2CCC(OCC(=O)O)CC2)cc1
500	0.45	900	300	2300		COC(=O)COc1ccc(CCNC(=O)c2ccc(C(=N)N)cc2)cc1
50	0.0007	50	70	> 27000		C[C@H](NC(=O)c1ccc(C(=N)N)cc1)C(=O)N1CCC(OCC(=O)O)CC1 [RO-44-3888]
95000	10	95000	153000	2500		N=C(N)c1ccc(CC(N)C(=O)Nc2cccc(C(=O)NCCC(=O)O)c2)cc1 (stereo unspecified)
98000	0.63	127000	151000	0.6		CC(C)[C@H](NC(=O)[C@H](CC(=O)O)NC(=O)CNC(=O)[C@@H](N)CCCNC(=N)N)C(=O)O (H-RGDV-OH)
130	0.002	120	100	8000		COc1ccc(CCNC(=O)[C@H](CC(=O)O)NC(=O)CCNC(=O)c2ccc(C(=N)N)cc2)cc1
700	0.002	700	700	1700		CC(C)[C@H](NC(=O)[C@H](CC(=O)O)NC(=O)CCCNC(=O)c1ccc(C(=N)N)cc1)C(=O)O
20	6e-05	50	40			N=C(N)c1ccc(C(=O)NCCC(=O)N[C@@H](CC(=O)O)C(=O)N[C@@H](Cc2ccc(O)cc2)C(=O)O)cc1

IC50 [1] [nM]	Ratio [2]	IC50 [3] [nM]	IC50 [4] [nM]	Ratio [5]	Ratio [6]	SMILES
103000	10.5	115000	102000	> 30000		C[C@H](Cc1ccc(OCC(=O)O)cc1)NS(=O)(=O)c1ccc(C(=N)N)cc1
70	0.009	100	70	> 30000		N=C(N)c1ccc(C(=O)N[C@@H](CCCN)C(=O)N2CCC(OCC(=O)O)CC2)cc1
100	0.004	200	400	280		N=C(N)c1ccc(C(=O)NCCCCC(=O)N[C@@H](CC(=O)O)C(=O)N[C@@H](Cc2ccccc2)C(=O)O)cc1
135000	1	88000	142000	1		N=C(N)NCCC[C@H](N)C(=O)NCC(=O)N[C@@H](CC(=O)O)C(=O)N[C@@H](CO)C(=O)O
30	0.0001	20	30	> 30000		C[C@H](NC(=O)c1ccc(C(=N)N)cn1)C(=O)N1CCC(OCC(=O)O)CC1
40	0.001	30	20	> 20000		N=C(N)c1ccc(C(=O)NCC(=O)c2ccc(OCC(=O)O)cc2)nc1
300	0.001	300	500	560		CC(C)[C@H](NC(=O)[C@H](CC(=O)O)NC(=O)CNC(=O)Cc1ccc(C(=N)N)cc1)C(=O)O
400	0.028	800	300	1300		N=C(N)c1ccc(C(=O)NCCc2ccc(OCC(=O)O)cc2)cc1
> 200000	> 100	> 200000	> 200000			CC(C)(Oc1ccc(CCNS(=O)(=O)c2ccc(C(=N)N)cc2)cc1)C(=O)O
500	0.02	700	600	700		CC(C)[C@H](NC(=O)[C@H](CC(=O)O)NC(=O)CNC(=O)COc1ccc(C(=N)N)cc1)C(=O)O
90	0.008	110	100	> 8000		N=C(N)c1ccc(C(=O)NCC(=O)N2CCC(OCC(=O)O)CC2)cc1
			2300			CC(C)[C@H](NC(=O)[C@H](CC(=O)O)NC(=O)CNC(=O)CCc1ccc(C(=N)N)cc1)C(=O)O
68000	1.3	51000	50000	900		NC(N)=NCCC[C@H](N)C(=O)Nc1cccc(C(=O)NCCC(=O)O)c1
1100	0.007	900	1100	> 9000		C[C@@H](NC(=O)c1ccc(C(=N)N)cc1)C(=O)N1CCC(OCC(=O)O)CC1
			9600			NCc1ccc(C(=O)Nc2cccc(C(=O)NCCC(=O)O)c2)cc1
49000	0.37	13000	15000	12000		C[C@@]1(C(=O)N2CCC(OCC(=O)O)CC2)CCCN1C(=O)c1ccc(C(=N)N)cc1
12000	0.2	15000	12000			N=C(N)c1ccc(S(=O)(=O)NCCc2ccc(OCC(=O)O)cc2)cc1
78000	1		76000	570		N=C(N)c1ccc(C(=O)NCC(=O)N[C@@H](CC(=O)O)C(=O)N[C@@H](Cc2ccccc2)C(=O)O)cc1
> 200000		> 200000	> 200000		24	N=C(N)c1cccc(S(=O)(=O)NCCc2ccc(OCC(=O)O)cc2)c1
